ChEMBL document CHEMBL4184223 (Bioorg Med Chem Lett, 2018)
Calls of active or inactive are those of the source. The rule behind the calls is not given here.

What was measured:
Cortical neurone [1] = assay: Toxicity in CD1 mouse primary cortical neurons assessed as effect on cell viability at 0.01 to 1 uM incubated for 24 hrs by CCK8 assay; assay type: cell-based
Procedure, shortened: (§1)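 Primary cortical neuron cultures were given compound alone across a concentration range, without Aβ. Cell viability was measured by CCK8 and expressed as percent reduction in viable cells. Data are mean ± SD of three independent experiments.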

Cortical neurone [2] = assay: Neuroprotective activity against amyloid beta (1 to 42) peptide-induced cytotoxicty in CD1 mouse primary cortical neurons assessed as increase in cell viability at 0.1 to 10 uM pre-incubated for 1 hr before amyloid beta (1 to 42) addition and measured after 24 hrs by CCK8 assay; assay type: functional, cell-based
BV-2 (Mus musculus) [3] = assay: Antiinflammatory activity in mouse BV-2 cells assessed as inhibition of LPS-induced TNF-alpha production at 20 nM pre-incubated for 1 hr before LPS stimulation for 23 hrs by ELISA method
[4] = Toxicity in African green monkey CV1 cells assessed as effect on cell viability incubated for 24 hrs by CCK8 assay
BV-2 (Mus musculus) [5] = assay: Antiinflammatory activity in mouse BV-2 cells assessed as inhibition of LPS-induced TNF-alpha production pre-incubated for 1 hr before LPS stimulation for 23 hrs by ELISA method
Cortical neurone [6] = assay: Neuroprotective activity against amyloid beta (1 to 42) peptide-induced cytotoxicty in CD1 mouse primary cortical neurons assessed as increase in cell viability at 0.01 to 1 nM pre-incubated for 1 hr before amyloid beta (1 to 42) addition and measured after 24 hrs by CCK8 assay; assay type: functional
Cortical neurone [7] = assay: Neuroprotective activity against amyloid beta (1 to 42) peptide-induced cytotoxicty in CD1 mouse primary cortical neurons assessed as increase in cell viability at 1 to 10 nM pre-incubated for 1 hr before amyloid beta (1 to 42) addition and measured after 24 hrs by CCK8 assay; assay type: functional, cell-based
Cortical neurone [8] = assay: Neuroprotective activity against amyloid beta (1 to 42) peptide-induced cytotoxicty in CD1 mouse primary cortical neurons assessed as increase in cell viability at 100 to 1000 nM pre-incubated for 1 hr before amyloid beta (1 to 42) addition and measured after 24 hrs by CCK8 assay; assay type: functional, cell-based
Cortical neurone [9] = assay: Toxicity in CD1 mouse primary cortical neurons assessed as effect on cell viability at 1000 nM incubated for 24 hrs by CCK8 assay; assay type: cell-based; conditions: 1 µM; procedure, shortened: as §1
[10] = Toxicity in CD1 mouse primary cortical neurons assessed as effect on cell viability at 100 nM incubated for 24 hrs by CCK8 assay; assay type: cell-based, Cortical neurone; conditions: read-out: Activity
Procedure, shortened: (§2)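 Primary cortical neuron cultures were exposed to compound alone at the stated concentration. Viability was measured by CCK8 and expressed as the percentage reduction in viable cells.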

[11] = Toxicity in CD1 mouse primary cortical neurons assessed as effect on cell viability at 50 nM incubated for 24 hrs by CCK8 assay; assay type: cell-based, Cortical neurone; conditions: read-out: Activity; procedure, shortened: as §2
[12] = Toxicity in CD1 mouse primary cortical neurons assessed as effect on cell viability at 25 nM incubated for 24 hrs by CCK8 assay; assay type: cell-based, Cortical neurone; conditions: read-out: Activity; procedure, shortened: as §2
[13] = Stability in neurobasal cell culture medium supplemented with B-27 and N2 assessed as compound hydrolysis by LC-HR MS method; assay type: physicochemical; conditions: read-out: Drug degradation
Procedure, shortened: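 Compound was incubated in neurobasal culture medium containing B-27 and N2 at 37 °C for 24 h, with no enzyme present. The remaining compound concentration was then quantified by LC-HRMS.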

Cortical neurone [14] = assay: Neuroprotective activity against amyloid beta (1 to 42) peptide-induced cytotoxicty in CD1 mouse primary cortical neurons assessed as increase in cell viability at 0.01 nM pre-incubated for 1 hr before amyloid beta (1 to 42) addition and measured after 24 hrs by CCK8 assay; assay type: functional
Cortical neurone [15] = assay: Toxicity in CD1 mouse primary cortical neurons assessed as effect on cell viability at =< 10 nM incubated for 24 hrs by CCK8 assay; assay type: cell-based; procedure, shortened: as §1
BV-2 (Mus musculus) [16] = assay: Antiinflammatory activity in mouse BV-2 cells assessed as inhibition of LPS-induced TNF-alpha production at 10 nM pre-incubated for 1 hr before LPS stimulation for 23 hrs by ELISA method
BV-2 (Mus musculus) [17] = assay: Antiinflammatory activity in mouse BV-2 cells assessed as inhibition of LPS-induced TNF-alpha production at 10 to 1000 nM pre-incubated for 1 hr before LPS stimulation for 23 hrs by ELISA method

| SMILES | Activity (Cortical neurone [1]) | Activity (Cortical neurone [2]) | Activity [4] | Activity (BV-2 (Mus musculus) [5]) | Activity (Cortical neurone [6]) | other results |
| --- | --- | --- | --- | --- | --- | --- |
| CC(C)[C@]1(O)[C@H](O)[C@@H]2O[C@]23[C@]2(O[C@H]2C[C@H]2C4=C(CC[C@@]23C)C(=O)OC4)[C@@H]1O | Non-Toxic | Active | – | – | – | – |
| CC(C)[C@]12O[C@H]1[C@@H]1O[C@]13[C@]1(O[C@H]1C[C@H]1C4=C(CC[C@@]13C)C(=O)OC4)[C@H]2F | – | – | Non-Toxic | Dose-dependent effect | inactive | inhibition at 0.02 µM (BV-2 (Mus musculus) [3]): 100% |
| CC(C)[C@]12O[C@H]1[C@@H]1O[C@@]13[C@@]1(C)CCC4=C(COC4=O)[C@@H]1CC[C@@]3(O)[C@@H]2O | Non-Toxic | – | Non-Toxic | – | – | Activity (Cortical neurone [7]): Active |
| CC(C)[C@]12O[C@H]1[C@@H]1O[C@]13[C@]1(O[C@H]1C[C@H]1C4=C(CC[C@@]13C)C(=O)OC4)[C@@H]2OC(=O)NC(C)(C)C | – | – | – | – | – | Activity (Cortical neurone [8]): inactive; Activity (Cortical neurone [9]): Toxic |
| CC(C)[C@]12O[C@H]1[C@@H]1O[C@@]13[C@@]1(C)CCC4=C(COC4=O)[C@@H]1C[C@@H]1O[C@@]13C2=O [TRIPTONIDE] | – | inactive | Non-Toxic | – | – | inhibition at 0.02 µM (BV-2 (Mus musculus) [3]): 100% |
| CC(C)[C@]12O[C@H]1[C@@H]1O[C@]13[C@]1(O[C@H]1C[C@H]1C4=C(CC[C@@]13C)C(=O)OC4)[C@@H]2O [TRIPTOLIDE] | – | – | – | Dose-dependent effect | 100% | viability at 24 h, 0.1 µM [10]: 76.5%; viability at 24 h, 0.05 µM [11]: 62.8%; viability at 24 h, 0.025 µM [12]: 27.2%; degraded [13]: 13%; Activity (Cortical neurone [14]): 100% |
| CC(C)[C@]12O[C@H]1[C@@H]1O[C@]13[C@]1(O[C@H]1C[C@H]1C4=C(CC[C@@]13C)C(=O)OC4)[C@@H]2OC(=O)NC12CC3CC(C)(CC(C)(C3)C1)C2 | – | – | Non-Toxic | Dose-dependent effect | Dose-dependent effect | viability at 24 h, 0.1 µM [10]: 73.5%; viability at 24 h, 0.05 µM [11]: 32.8%; viability at 24 h, 0.025 µM [12]: 7.7%; degraded [13]: 13%; Activity (Cortical neurone [14]): 100%; Activity (Cortical neurone [15]): Non-Toxic; inhibition at 0.01 µM (BV-2 (Mus musculus) [16]): 100% |
| CC(C)[C@]1(O)[C@H](F)[C@@H]2O[C@]23[C@]2(O[C@H]2C[C@H]2C4=C(CC[C@@]23C)C(=O)OC4)[C@@H]1O | Non-Toxic | Active | – | – | – | – |
| CC(C)C1=C[C@@H]2O[C@@]23[C@@]2(C)CCC4=C(COC4=O)[C@@H]2C[C@@H]2O[C@@]23C1=O | Non-Toxic | – | Non-Toxic | Dose-dependent effect | – | Activity (BV-2 (Mus musculus) [17]): inactive; Activity (Cortical neurone [7]): Active |
